Screening data: PubChem, several laboratories
An excerpt weighted towards active compounds, which were near 2.6% of everything screened.
Hep lipid drop: hepatic lipid droplet formation modulation | 240,000 tested, 0.4% active | AML12 mouse hepatocytes, oleate lipid droplets, BODIPY imaging | AID 1656 | inhibition, % at 6.5 µM;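 active means lipid droplet intensity inhibited by at least 50%, with more than 500 cells counted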
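System: AML12 hepatocytes (mouse). Probe or stimulus: oleic acid at 100 µM to induce lipid droplet formation. Times: overnight treatment with compound plus oleate. Detection: Image-based BODIPY and DAPI two-channel analysis. Evaluation: percent inhibition of filter-corrected integrated lipid droplet intensity per well.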
MEKK3 PB1 HTS: raises or lowers MEK5 binding to the human MEKK3 PB1 domain; AID 1529; bead-based flow cytometry, Alexa488-MEK5 binding to MEKK3; actives lie on both sides; 0 = blocked by unlabeled MEK5, 100 = vehicle; 290,000 tested, 1.4% active; binding response (% of control), % at 10 µM; Q99759;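 active means binding response more than 3 SD above or below the average of its plate-row segment, actives on both sides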;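 further: Alexa488 bead fluorescence after subtracting the streptavidin-only scavenger bead signal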
Target sequence (Q99759 whole entry, looked up, the tested form may be a part): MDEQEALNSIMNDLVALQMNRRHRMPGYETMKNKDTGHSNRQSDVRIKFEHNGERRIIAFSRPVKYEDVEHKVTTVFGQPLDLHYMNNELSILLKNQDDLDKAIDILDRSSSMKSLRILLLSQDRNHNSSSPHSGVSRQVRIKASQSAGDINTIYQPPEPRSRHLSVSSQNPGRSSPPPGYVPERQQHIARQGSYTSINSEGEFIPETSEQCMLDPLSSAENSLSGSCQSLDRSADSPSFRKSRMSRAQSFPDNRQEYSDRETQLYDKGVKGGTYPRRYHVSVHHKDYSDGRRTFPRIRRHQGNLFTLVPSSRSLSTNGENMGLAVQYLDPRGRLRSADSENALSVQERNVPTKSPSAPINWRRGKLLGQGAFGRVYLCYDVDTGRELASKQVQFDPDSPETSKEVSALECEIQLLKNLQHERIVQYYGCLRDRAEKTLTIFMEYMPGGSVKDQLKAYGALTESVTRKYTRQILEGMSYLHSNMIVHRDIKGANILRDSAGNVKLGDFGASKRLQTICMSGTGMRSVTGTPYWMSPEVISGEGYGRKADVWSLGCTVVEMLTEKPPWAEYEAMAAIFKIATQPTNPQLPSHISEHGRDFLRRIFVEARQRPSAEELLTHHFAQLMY
MEKK2 mut-MEK5: signal of MEK5 binding to mutant human MEKK2 PB1 domain. bead flow cytometry, Alexa488-MEK5 binding to MEKK2 mutant. 290,000 tested, 0.35% active. percent response, % at 10 µM; in the data active means percent response above about 24%, passing the limit was not always enough
MEKK2 WT-MEK5: raises or lowers MEK5 binding to wildtype human MEKK2 PB1 domain | bead flow cytometry, Alexa488-MEK5 binding to MEKK2 WT; actives lie on both sides | binding response (% of control), % at 10 µM | 290,000 tested, 1.1% active; in the data active means binding response below about 67% or above about 130%
Lipid drop inh: hepatic lipid droplet formation inhibition, confirmed | shares compounds with Hep lipid drop | AML12 mouse hepatocytes, BODIPY lipid droplet imaging; droplets induced with 100 µM oleic acid | inhibition, % at 5.2 µM | 870 tested, 65% active | AID 463183;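 active means inhibition of lipid droplet metric at least 50%, with more than 300 cells in each of four replicates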;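 further: plate controls were DMSO with oleic acid for no effect and 5 µM Triacsin-C for full effect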
AML12 cytotox: toxic to AML12 mouse hepatocytes in counter-screen; shares compounds with Hep lipid drop; DAPI nuclear morphology cytotoxicity imaging; active compounds read high; cells fed 100 µM oleate overnight; z-score at 5 µM; 870 tested, 3% active; AID 463200; in the data active means z-score above about 6.3;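 further: compound exposure lasted overnight at 37 °C before fixation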
AML12 tox conf: confirmation of cytotoxicity in AML12 mouse hepatocytes; 530 tested, under 10 active; shares compounds with Hep lipid drop; AML12 mouse hepatocyte viability, ATP luminescence; cells loaded with 100 µM oleic acid; cytotoxicity, % at 50 µM;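 active means cytotoxicity above 50% in each of four replicates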;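 further: compound exposure lasted overnight at 37 °C before the ATP read; 0% = DMSO-treated cells and 100% = wells with no cells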
* marks the source's active call; other numbers are inactive results; x = no result given.

SMILES | Hep lipid drop | MEKK3 PB1 HTS | MEKK2 mut-MEK5 | MEKK2 WT-MEK5 | Lipid drop inh | AML12 cytotox | AML12 tox conf
CCOc1ccc(CCNC(=O)CN2CCN(Cc3ccccc3C)C2=O)cc1OCC | 83* | 101 | 19 | 101 | 107* | -0.059 | 12
CCOc1ccccc1CN1C(=O)NC2(CCCCCC2)C1=O | -3 | 98 | -7 | 97 | x | x | x
CCOc1cc(C(=O)Nc2ccc(N3CCN(S(C)(=O)=O)CC3)cc2)cc(OCC)c1OCC | 61* | 102 | 1 | 103 | 93* | 0.8 | 7
O=S(=O)(NC(=S)NC1CCCCC1)c1cccs1 | -4 | 98 | 1 | 99 | x | x | x
Nc1ccccc1SCC(=O)Nc1ccc2c(c1)OCO2 | 29 | 102 | 7 | 109 | x | x | x
Nc1nc(-c2ccccc2)c(N=Nc2ccccc2Cl)s1 | 104* | 79 | -2 | 88 | 114* | -0.57 | 32
CCOc1cnn(-c2ccccc2)c(=O)c1Cl | x | 104 | 5 | 104 | x | x | x
Cc1ccc(NC2CCCN(C(=O)CCCN3CCCCC3=O)C2)cc1C (configuration not stated) | -1 | 103 | -1 | 101 | x | x | x
COc1ccc(C(=O)CCC(=O)Nc2ccc(N3CCCCC3)cc2)cc1OC | 92* | 97 | -4 | 96 | 108* | 0.0011 | 11
CC1=C/C(=N\Nc2ccccc2[N+](=O)[O-])CC(C)(C)C1 | 77* | 97 | 0 | 97 | 115* | -0.27 | x
COc1ccc(C2(c3ccc(OC)cc3)NC(=O)N(CC(=O)Nc3cc(C)ccc3OC)C2=O)cc1 | 86* | 99 | 1 | 97 | 106* | -1 | 12
O=C(Nc1cccc(S(=O)(=O)N2CCOCC2)c1)c1ccc(Cl)c([N+](=O)[O-])c1 | 61* | 101 | 4 | 101 | 27 | 0.8 | x
CCCCNc1cc(C)nc(NCc2ccccc2)n1 | x | 106 | 10 | 133 | x | x | x
COc1ccc(-c2cc(=O)oc3cc4occ(C)c4cc23)cc1 | x | 105 | 4 | 106 | x | x | x
COc1ccc(CN(C)CC(=O)Nc2ccc(Cl)cc2C(F)(F)F)c(OC)c1 | -17 | 106 | 0 | 97 | x | x | x
COC(=O)CSc1nc(SCc2ccccc2Cl)nc2c1CCCC2 | -7 | 92 | -3 | 95 | x | x | x
COC(=O)Cc1[nH]n(-c2nc3ccccc3s2)c(=O)c1C(C)=O | -2 | 109 | 7 | 102 | x | x | x
Cc1cccc(NC(=O)Cn2cc(C(=O)C3CC3)c3ccccc32)c1 | 51* | 101 | -2 | 95 | 93* | -0.11 | 20
Cc1sc(NC(=O)Cc2ccc3c(c2)OCO3)nc1-c1ccc2c(c1)CCN2C(=O)c1ccccc1F | 51* | 106 | -1 | 105 | 83* | 0.17 | 3
Cc1cc(N(CCO)CCO)ccc1N=Nc1cc(F)ccc1F | 115* | 101 | -3 | 99 | 112* | 0.88 | 20
COc1cc2c(cc1NC(=O)CCC(=O)O)oc1ccccc12 | 0 | 101 | 0 | 106 | x | x | x
Cc1ccc(C)c(C(=O)N2CCN(c3ncccn3)CC2)c1 | 57* | 104 | 4 | 100 | -13 | -0.17 | x
CC1=C(C(=O)OC(C)(C)C)C(c2cccc3ccccc23)NC(=O)N1 (configuration not stated) | 5 | 103 | 1 | 93 | x | x | x
CCCc1cc(N2CCOCC2)n2nc(C)c(-c3ccccc3)c2n1 | 64* | 106 | 10 | 107 | 96* | 0.76 | -2
O=C(CN(Cc1ccc(F)cc1)C(=O)c1csnn1)NC1CCCC1 | -21 | 99 | 2 | 96 | x | x | x
SMILES | Hep lipid drop | MEKK3 PB1 HTS | MEKK2 mut-MEK5 | MEKK2 WT-MEK5 | Lipid drop inh | AML12 cytotox | AML12 tox conf
CS/C(N)=N/N=C/c1cc(C)ccc1O | -11 | 61 | -24 | 68 | x | x | x
O=C(NC(=S)N(CC1CCC1)CC1CCCO1)c1cccc([N+](=O)[O-])c1 (configuration not stated) | -4 | 102 | -10 | 94 | x | x | x
C/C(=N/Nc1ccccc1[N+](=O)[O-])c1ccc([N+](=O)[O-])cc1 | 12 | 103 | 4 | 106 | x | x | x
C#CCOCCOCCOCCNc1nc(N2CCOCC2)nc(N2CCN(C(=O)[C@H]([C@@H](C)CC)n3cc([C@@H](N)Cc4ccc(O)cc4)nn3)CC2)n1 | 55* | 104 | 5 | 114 | 13 | -0.7 | x
CC(CC(C)C(=O)N1CCOCCN(C(=O)C(C)CC(C)C(=O)O)CCOCC1)C(=O)O (configuration not stated) | x | 78 | -10 | 80 | x | x | x
COC(=O)C1=C(C)N=c2s/c(=C3\C(=O)Nc4ccccc43)c(=O)n2C1c1ccccc1 (configuration not stated) | 60* | x | x | x | 56* | -0.52 | 69*
O=C(Nc1nc(-c2ccccc2)cs1)C1CCCCN1S(=O)(=O)c1ccc(Cl)cc1 (configuration not stated) | 62* | 82 | -5 | 90 | 91* | -0.081 | 2
Cc1cccc(CN2C(=O)N/C(=C/c3cc(C)n(-c4cc(C)ccn4)c3C)C2=O)c1 | 81* | 94 | -4 | 96 | 105* | -0.23 | 7
CCN(CC)c1ccc(C(=O)OCc2c(C)noc2C)cc1 | -2 | 109 | 0 | 103 | x | x | x
CCC[C@@H](CN[C@@H](CNC)C(C)C)NCCCCc1ccccc1 | -7 | 104 | -3 | 119 | x | x | x
COCCCn1c(SCC(=O)Nc2ccc(NC(=O)c3ccco3)c(OC)c2)nc2ccccc2c1=O | 104* | 81 | 3 | 91 | 104* | -0.47 | 7
CCOc1ccc(NC(=O)CSc2nc3ccccc3nc2N2CCCC2)cc1 | 81* | 100 | -3 | 94 | 106* | -1 | 13
C=CCN1C(=O)c2ccccc2Sc2ccc(C(=O)NCC(OC)OC)cc21 | 55* | 105 | 1 | 102 | 34 | -0.91 | x
c1ccc(-c2nc(N3CCOCC3)cc(N3CCOCC3)n2)cc1 | 67* | 104 | 9 | 105 | 92* | -0.2 | 25
COc1cccc(NC(=O)CCC(=O)Nc2ccc3nc(N4CCOCC4)cc(C)c3c2)c1 | 14 | 104 | -2 | 102 | x | x | x
CCc1nn2c(N3CCOCC3)cc(C)nc2c1-c1ccc(F)cc1 | 88* | 90 | 1 | 96 | 110* | 0.76 | 2
CCCCNC(=O)C1CCN(C(=O)Nc2ccc(C)cc2)CC1 | 62* | 88 | 2 | 102 | 57* | 0.85 | x
CCSC1=NCCN1S(=O)(=O)c1ccc(Cl)cc1 | 1 | 109 | -12 | 100 | x | x | x
Cc1cccc(NC(=S)NC2CC3CCCC(C2)N3Cc2ccccc2)c1C (configuration not stated) | -18 | 73 | 38 | 131 | x | x | x
c1ccc(OCCN2CCN(Cc3nc(-c4ccc5c(c4)OCO5)no3)CC2)cc1 | -14 | 104 | 1 | 100 | x | x | x
